In PMC3907283 (Nature, 2013):

Tests used:
Swi6 [1] = assay: Swi6 self-association by sedimentation equilibrium/velocity AUC; type: binding, S. pombe; settings: AUC, Supplementary Fig. 6
Swi6 [2] = biological target: T1, Swi6 (Schizosaccharomyces pombe, UniProt P40381); assay: as above; type: binding, S. pombe; settings: AUC
T1 sequence (P40381 1-328): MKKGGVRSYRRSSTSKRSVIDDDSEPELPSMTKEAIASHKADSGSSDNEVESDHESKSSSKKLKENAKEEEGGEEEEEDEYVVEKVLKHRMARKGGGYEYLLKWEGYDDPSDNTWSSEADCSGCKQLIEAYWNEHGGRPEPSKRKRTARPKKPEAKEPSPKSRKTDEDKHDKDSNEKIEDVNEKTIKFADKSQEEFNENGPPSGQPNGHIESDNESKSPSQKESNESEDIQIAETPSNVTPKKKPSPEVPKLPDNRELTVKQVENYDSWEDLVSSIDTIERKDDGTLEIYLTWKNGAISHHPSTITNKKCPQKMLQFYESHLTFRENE

Swi6 [3] = biological target: Swi6 (Schizosaccharomyces pombe, UniProt P40381, C121S/C124S/C310S); assay: as above; type: binding, S. pombe; settings: all three native cysteines mutated to serines; Supplementary Fig. 5
Swi6 [4] = assay: SV AUC weighted average sedimentation coefficient; type: binding, S. pombe; settings: [Swi6^WT] = 20μM
H3K9me3 tail peptide [5] = assay: H3 tail peptide binding; settings: Supplementary Fig. 5
Summary of the method: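 Intrinsic Trp fluorescence (W104 in aromatic cage): 200nM Swi6 in 20mM HEPES pH 7.5, 150mM KCl, 1 mM DTT, titrated with H3 peptide (residues 1–18), K9 trimethylated or unmethylated. 10min at 30°C, excitation 295 nm, emission read at 330 nm. Kd from 1:1 binding fit, averaged over three independent data sets.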

H3K9me3 nucleosomes = assay: Nucleosome binding by fluorescence anisotropy/polarization; set-up: species or system Xenopus laevis
Summary of the method: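 Core nucleosomes assembled from recombinant Xenopus histones on 147 bp 601 DNA, one end 6-carboxyfluorescein-labelled; H3K9me3 mimicked by methyl-lysine analog (H3KC9me3). 5-10 nM nucleosomes titrated with Swi6 in 20mM HEPES pH 7.5, 150mM KCl, 1 mM DTT, 0.01% NP40; 30 min at 24°C; FP at λex 480/λem 530nm. Fit to a two-step model giving Kd1 (Swi6–nucleosome) and Kd2 (scaffolded Swi6–Swi6); n ≥ 3, s.e.m.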

[6] = tested on: ura4+ reporter gene inserted at the pericentromeric imr region; assay: ura4+ reporter silencing assay; type: cell-based, S. pombe; settings: 5-FOA medium, 30°C, 2-3 days; Fig. 4d
Summary of the method: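 Strains grown overnight to saturation, adjusted to OD600 of 1 for the most concentrated spot, then 5-fold serial dilutions plated on non-selective YS and on 5-FOA (2 grams/liter) media.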

Swi6 [7] = assay: Swi6 protein levels in vivo; type: cell-based, S. pombe; settings: silencing strains; Supplementary Fig. 9
Summary of the method: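 Detection with rabbit polyclonal antibodies raised against recombinant Swi6.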

H3K9me3 tail peptide [8] = biological target: H3K9me3 tail peptide (UniProt P68431); assay: other fluorescence titration + fluorescence polarisation
AUC [9] = biological target: the molecule itself; assay: AUC
AUC [10] = biological target: the molecule itself; assay: AUC; remark: listed apart in the source

Chain of Swi6 (Schizosaccharomyces pombe, UniProt P40381, C121S/C124S/C310S) (P40381 whole entry C121S/C124S/C310S): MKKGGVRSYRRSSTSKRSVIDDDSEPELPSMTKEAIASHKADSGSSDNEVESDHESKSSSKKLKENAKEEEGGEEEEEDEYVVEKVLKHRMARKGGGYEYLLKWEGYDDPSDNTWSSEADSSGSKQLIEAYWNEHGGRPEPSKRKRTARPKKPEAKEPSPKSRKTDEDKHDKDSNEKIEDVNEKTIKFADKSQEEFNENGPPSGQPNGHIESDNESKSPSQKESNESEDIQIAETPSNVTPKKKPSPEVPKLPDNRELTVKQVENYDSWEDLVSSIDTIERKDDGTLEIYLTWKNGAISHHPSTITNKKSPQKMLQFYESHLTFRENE

## Swi6-CFP: Swi6 with the CFP tag moved to the C-terminus
Swi6 [1]
  sedimentation coefficient compared to CFP-Swi6 (in words): lower sedimentation coefficient

## Swi6^WT: major S. pombe HP1 protein, Swi6, wild type
Swi6 [2]; SE and SV global analysis, 8°C, RB: 20mM HEPES pH 7.5, 150mM KCl, 1 mM DTT
  1/Kobsiso, isodesmic self-association of Swi6 dimers (chain elongation): ~70 µM
Swi6 [2]; saturating methylated H3 tail peptide, Supplementary Fig. 4
  Swi6 dimerization with saturating methylated H3 tail peptide: weakened
Swi6 [3]
  effect of mutating native cysteines on oligomerization: destabilized oligomerization
Swi6 [4]
  sedimentation coefficient, tetramer (S4): ~ 5.2 S
H3K9me3 tail peptide [5]
  effect of mutating native cysteines on H3 peptide binding: destabilized oligomerization, H3 peptide binding
H3K9me3 nucleosomes; Supplementary Fig. 5
  effect of mutating native cysteines on nucleosome binding: destabilized oligomerization, H3 peptide binding, and nucleosome binding

B1: Swi6^LoopX (natural protein)
chain: MKKGGVRSYRRSSTSKRSVIDDDSEPELPSMTKEAIASHKADSGSSDNEVESDHESKSSSKKLKENAKEEEGGEEEEEDEYVVEKVLKHRMAAAGGGYEYLLKWEGYDDPSDNTWSSEADCSGCKQLIEAYWNEHGGRPEPSKRKRTARPKKPEAKEPSPKSRKTDEDKHDKDSNEKIEDVNEKTIKFADKSQEEFNENGPPSGQPNGHIESDNESKSPSQKESNESEDIQIAETPSNVTPKKKPSPEVPKLPDNRELTVKQVENYDSWEDLVSSIDTIERKDDGTLEIYLTWKNGAISHHPSTITNKKCPQKMLQFYESHLTFRENE
H3K9me3 nucleosomes; fluorescence anisotropy, Fig. 4a and Supplementary Fig. 8
  discrimination for the methyl mark in nucleosome binding: discrimination for the methyl mark was maintained
[6]
  silencing of ura4+ reporter: defects in silencing that are comparable to the swi6+ deletion strain
Swi6 [7]
  Swi6 protein levels: not due to reductions in protein levels
H3K9me3 tail peptide [8]
  fold stronger binding than Swi6^WT: 6 fold

B2: Swi6^WT (natural protein, S. pombe, UniProt P40381 1-328, looked up)
chain: MKKGGVRSYRRSSTSKRSVIDDDSEPELPSMTKEAIASHKADSGSSDNEVESDHESKSSSKKLKENAKEEEGGEEEEEDEYVVEKVLKHRMARKGGGYEYLLKWEGYDDPSDNTWSSEADCSGCKQLIEAYWNEHGGRPEPSKRKRTARPKKPEAKEPSPKSRKTDEDKHDKDSNEKIEDVNEKTIKFADKSQEEFNENGPPSGQPNGHIESDNESKSPSQKESNESEDIQIAETPSNVTPKKKPSPEVPKLPDNRELTVKQVENYDSWEDLVSSIDTIERKDDGTLEIYLTWKNGAISHHPSTITNKKCPQKMLQFYESHLTFRENE
AUC [9]
  Kd: < 1 nM

B3: CFP-Swi6 (natural protein, S. pombe, UniProt P40381 1-328, looked up)
chain: MKKGGVRSYRRSSTSKRSVIDDDSEPELPSMTKEAIASHKADSGSSDNEVESDHESKSSSKKLKENAKEEEGGEEEEEDEYVVEKVLKHRMARKGGGYEYLLKWEGYDDPSDNTWSSEADCSGCKQLIEAYWNEHGGRPEPSKRKRTARPKKPEAKEPSPKSRKTDEDKHDKDSNEKIEDVNEKTIKFADKSQEEFNENGPPSGQPNGHIESDNESKSPSQKESNESEDIQIAETPSNVTPKKKPSPEVPKLPDNRELTVKQVENYDSWEDLVSSIDTIERKDDGTLEIYLTWKNGAISHHPSTITNKKCPQKMLQFYESHLTFRENE
AUC [10]
  fold weaker dimer than Swi6^WT: ~10 fold
